Screening results as filed in PubChem.
This is one part of a sample in which hits are shown more often than they occur.
Yeast growth inh = chemicals that inhibit yeast BB579 growth in restrictive medium (lifespan-shortening candidates); S. cerevisiae BB579 growth, OD615, 48 h; inhibition, % at 10 µM; hit rate 0.51% among 140,000;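 active means inhibition above a set limit, 3 SD over the mean compound inhibition, cut at about 44% in these data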
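Assay system: S. cerevisiae DeaD strain BB579 yeast. Medium: CSMM-D restrictive synthetic medium containing dextrose (glucose). Times: 4 h cell preincubation, 48 h compound exposure, 30 °C humidified. Signal: OD615 turbidity measurement. Benchmarks: positive control amphotericin B 10 µg/mL.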
Yeast life ext = yeast lifespan extension. S. cerevisiae growth with nicotinamide, OD615; deaD strain in restrictive glucose medium. inhibition of the nicotinamide effect, % at 10 µM. hit rate 0.68% among 130,000;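 active means inhibition above a set limit, placed 3 SD over the median of all compounds, cut at about 26% in these data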;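 further: 0% = nicotinamide-treated wells and 100% = cells grown without nicotinamide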
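assay system = DeaD-strain S. cerevisiae | measured by = absorbance at 615 nm | probe or stimulus = nicotinamide 1.5 mM | buffer or medium = CSMM-D glucose medium, restrictive | times = 48 h at 30 °C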
PostGolgi yeast = growth inhibition of a yeast mutant, post-Golgi transport screen; post-Golgi transport phenotypic cell assay; inhibition, % at 10 µM; hit rate 0.9% among 98,000;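 further: yeast cells grown in 1536-well plates; yeast grown about 18 h at 30C before absorbance read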
PostGolgi ctrl = inhibits growth of the yeast control strain; efflux-deficient yeast background strain, growth absorbance A615, 16 h; inhibition, % at 10 µM; hit rate 5% among 98,000
Starred values were filed as active, the others as inactive; . = no result shown. Unless noted, no stated cut-off is given here; in the data, active means inhibition above about 30%; inactive means the rest.

SMILES	Yeast growth inh	Yeast life ext	PostGolgi yeast	PostGolgi ctrl
COc1ccc(N2C(=O)C3CCCN3C2=O)cc1 (configuration not stated)	-22	-11	-1	11
O=C(CN(C(=O)c1cc2c(s1)CCC2)C1CCCC1)NCc1cccs1	-54	-26	-6	-7
COc1nc(Cl)cn(-c2ccc(C)cc2)c1=O	-18	10	.	.
Cn1cc(SCC(=O)Nc2nc3ccccc3s2)c2ccccc21	-17	-6	0	64*
Cc1nn(-c2ccccc2)c2sc(C(=O)O)cc12	50*	-26	-2	2
CN(Cc1cccs1)C(=O)COc1ccc(-c2nnco2)cc1	-17	-10	5	19
CC12CC3(C)CC(C)(C1)CC(NC(=O)N1CCCC1)(C2)C3	41	-5	12	32*
N#CC1=C(N)OC2=C(C(=O)CCC2)C1c1ccc(OC(=O)N2CCOCC2)cc1 (configuration not stated)	-49	-13	-9	38*
CCOC(=O)c1ccc2c(c1)n(CC)c(/C=C/Nc1ccccc1)[n+]2CC	-21	-1	-17	32*
CC1(C(=O)c2ccccc2)C2c3c(ccc4ccccc34)OC(=O)C21C(=O)N1CCOCC1 (configuration not stated)	-44	30	6	46*
COC(=O)c1cc(NC(=O)Cc2ccccc2[N+](=O)[O-])cc(C(=O)OC)c1	-51	-7	-5	5
CCN(CC)CCCN1C(=O)C(O)=C(C(=O)c2ccco2)C1c1ccc(OC(C)C)cc1 (configuration not stated)	-15	-14	-5	43*
Cc1noc(C)c1CSc1nc2ccccc2c(=O)n1-c1ccc(Cl)cc1	-43	11	-6	38*
CCCN1CCN(CCCNC(=O)CCNC(=O)Cn2ccc3ccccc3c2=O)CC1	-22	-5	-3	-10
Cn1c(=O)n(CCc2ccccc2)c(=O)c2c1ncn2Cc1ccccc1	-42	-13	-5	38*
O=C1C(C=NCc2cccnc2)=C(O)c2ccccc21	-49	-22	-8	40*
COCCn1c(C)cc(C(=O)CSc2nc3ccccc3c(=O)[nH]2)c1C	-56	-13	2	8
CNC(=O)NC(=O)C(C)OC(=O)CCCSc1nc2ccccc2s1 (configuration not stated)	-9	-4	.	.
Cc1ccc(-n2c(-c3ccc(Br)cc3)c[n+]3c2CCc2ccc4cccnc4c2-3)cc1	24	-20	11	50*
Cc1ccc(SCCNS(=O)(=O)c2ccc3c(c2)OCCO3)cc1	-27	10	0	46*
CC(C)(C)NC(=O)NC(=O)CN1CCN(c2ncc(C(F)(F)F)cc2Cl)CC1	-74	-3	-3	32*
O=C(O)CC(c1cccc2ccccc12)n1cccc1 (configuration not stated)	-28	-5	0	-1
CC1=NN(c2ccc(F)cc2)C(=O)C1C(c1cccc(O)c1)c1c(C)[nH]n(-c2ccc(F)cc2)c1=O (configuration not stated)	-35	22	-12	35*
COc1ccc(-c2nc(-c3ccccc3)nc(N3CCN(C)CC3)c2C#N)cc1	-77	-25	-3	33*
O=S(=O)(c1ccc(Br)s1)N1CCC(Cc2ccccc2)CC1	18	-2	-12	0
SMILES	Yeast growth inh	Yeast life ext	PostGolgi yeast	PostGolgi ctrl
O=C(Nc1nccs1)C1CCCN1S(=O)(=O)c1ccc(Cl)cc1 (configuration not stated)	-10	-1	11	12
CCSc1nnc(NC(=O)CSc2nc(C)cc(C)n2)s1	-39	36*	1	10
CC(=O)c1cccc(N(CC(=O)NCC2CCCO2)C(=O)CCC(=O)Nc2cc(C)on2)c1 (configuration not stated)	-23	-9	-9	41*
COC(=O)c1nn(-c2ccc(Cl)cc2)c(=O)cc1Sc1ccccn1	-25	27	2	1
COc1ccccc1NC(=O)COc1cc(C)nc(C(C)C)n1	-31	-1	10	38*
CC(=O)NC(Cc1cccc(C)c1)C(=O)NC1CCN(C(=O)c2ccc([N+](=O)[O-])cc2)CC1 (configuration not stated)	1	-4	.	.
CCOC(=O)c1c(-c2ccccc2)oc2ccc(OC)cc12	0	-33	24	31*
O=c1ccn(-c2cccc(C(F)(F)F)c2)nc1-c1ccn(-c2cccc(Cl)c2)n1	-42	-9	10	50*
O=C(CCSc1nnc(-c2ccncc2)o1)Nc1ccc(F)cc1	4	2	93*	89*
O=C(Nc1ccc(Cl)cc1)N1CCCC1	-41	-11	-8	-1
CCN(CC)S(=O)(=O)c1cccc(C(=O)NC(C(=O)Nc2nnc(C)s2)C(C)C)c1 (configuration not stated)	-52	-4	-7	4
O=C(Cn1c(=O)n(Cc2ccc3c(c2)OCO3)c(=O)c2ccccc21)N1CCCc2ccccc21	-74	5	9	50*
Cc1c(Cc2ccccc2)sc(N)c1C(N)=O	-40	-3	0	38*
O=C(NNS(=O)(=O)c1ccc(Br)cc1)NC1CCCCC1	-5	5	.	.
c1ccc(-c2ccc(-c3cn4c(n3)CCC4)cc2)cc1	17	-13	0	33*
CC(=O)NCCc1cc2cc(C)c(C)cc2[nH]c1=O	-44	-15	1	6
Cc1nn(-c2ccc(F)cc2)c2sc(C(=O)O)cc12	43*	-9	1	2
CCc1c(C)sc2nc(C(C)C)nc(SCC(=O)N3CCc4ccccc4C3)c12	-78	2	0	31*
CN(CC(=O)Nc1ccc(C#N)cc1)Cc1ccc(Cl)cc1Cl	9	9	-10	41*
COc1ccc(/C=N/NC(=O)c2cc(-c3ccccc3OC)nc3ccccc23)cc1COC(C)=O	-75	-13	0	5
CCOC(=O)N1CCN(C(=O)Nc2ccc(Cl)cc2)CC1	-32	-6	-4	36*
O=C(CNC(=S)N(Cc1ccccc1)Cc1cccnc1)NC1CCCCC1	-9	5	.	.
O=C1c2ccccc2C(=O)N1CCc1csc(-c2cccc(F)c2)n1	-20	0	-5	42*
COc1cc(/C=N\NC(=O)C2CC3C=CC2C3)ccc1O (configuration not stated)	-14	-4	.	.
Nc1c2c(nc3ccn(Cc4ccccc4)c(=O)c13)CCC2	-44	-11	11	44*
SMILES	Yeast growth inh	Yeast life ext	PostGolgi yeast	PostGolgi ctrl
COc1ccc(S(=O)(=O)NC2CC3CCC2C3)cc1Cl (configuration not stated)	-18	2	81*	95*
CCOC(=O)N1CCC(NC(=O)c2ccc(CS(=O)(=O)c3ccccc3C)o2)CC1	17	-8	-3	5
CCOCC(=O)Nc1nc2ccc(C)cc2s1	-7	-2	-1	2
COc1ccc(NC(=O)CN2CCN(CC(=O)Nc3ccccc3Cl)CC2)cc1Cl	-32	-10	11	2
CCCCCN1CSC(=S)N(Cc2ccccc2)C1	26	27*	.	.
Cc1ccc(NC(=O)c2ccc(CN3CCc4ccccc4C3)cc2)cc1	9	3	-4	13
CC(=O)Cc1nsc(NC(=O)c2cccs2)n1	-12	2	4	7
O=C1CN(c2ccccc2F)C(=O)CN1c1ccccc1F	-24	1	13	37*
